# Measurements published in ChEMBL document CHEMBL1125590, “Purine and 1-deazapurine ribonucleosides and deoxyribonucleosides: synthesis and biological activity” (J Med Chem, 1991).
# pIC50, pKi: −log10 of the molar value.
# Assays:
# Adenosine deaminase [1] = molecular target: T1, Adenosine deaminase (Bos taurus, UniProt P56658); test: Compound was tested for the inhibition of Adenosine deaminase from calf intestine.
# T1 sequence (P56658 whole entry): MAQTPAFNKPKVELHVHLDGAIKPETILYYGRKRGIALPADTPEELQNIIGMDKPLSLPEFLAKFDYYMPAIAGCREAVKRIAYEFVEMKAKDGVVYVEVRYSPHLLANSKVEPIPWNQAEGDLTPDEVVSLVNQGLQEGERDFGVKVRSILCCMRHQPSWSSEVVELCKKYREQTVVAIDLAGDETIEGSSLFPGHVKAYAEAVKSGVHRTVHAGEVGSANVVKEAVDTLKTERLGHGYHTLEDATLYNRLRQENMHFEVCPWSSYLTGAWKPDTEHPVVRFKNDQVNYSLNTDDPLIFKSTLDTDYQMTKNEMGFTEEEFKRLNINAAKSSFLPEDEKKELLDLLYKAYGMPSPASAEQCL
# L1210 = test: Compound was tested for its antitumor activity to inhibit 50% of tumor cell growth in mouse leukemia L1210 cell lines.; format: functional; conditions: read-out: ID50 (the source's name)
# Method in brief: (§1)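 L1210 and P388 murine leukemia cells were kept in RPMI 1640 with 10% fetal calf serum, penicillin and streptomycin, plus 1 mM β-mercaptoethanol added at 1% (L1210) or 2% (P388). Stocks were 1 mg/mL in 5% DMSO, diluted in water (0.5% DMSO at the top dose). Cells were plated at 3×10^4/mL and treated immediately for 72 h, then Coulter-counted as % of control; IC50 was taken from concentration–response curves.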
# P388 = test: Compound was tested for its antitumor activity to inhibit 50% of tumor cell growth in mouse leukemia P388 cell lines.; format: functional; conditions: read-out: ID50 (the source's name); method in brief: as §1
# Adenosine deaminase [2] = molecular target: T1, Adenosine deaminase; test: Compound was tested for the inhibition of Adenosine deaminase from calf intestine; NA indicates not active
Compound,pKi (Adenosine deaminase [1]),pIC50 (L1210),pIC50 (P388),Ki (Adenosine deaminase [2])
OC[C@H]1O[C@@H](n2cnc3c(NO)ccnc32)[C@H](O)[C@@H]1O,5.92,5.28,5.31,
OC[C@H]1O[C@@H](n2cnc3/c(=N\O)[nH]cnc32)[C@H](O)[C@@H]1O,,5.51,5.80,
OC[C@H]1O[C@@H](n2cnc3c(NO)ccnc32)C[C@@H]1O,6.57,< 4.00,4.17,
O=[N+]([O-])c1ccnc2c1ncn2[C@H]1C[C@H](O)[C@@H](CO)O1,,4.83,4.69,Not Active
OC[C@H]1OC(n2cnc3c(NO)nc(Cl)nc32)[C@H](O)[C@@H]1O (stereo partly specified),,4.03,4.12,Not Active
O=[N+]([O-])c1cc(Cl)nc2c1ncn2C1O[C@H](CO)[C@@H](O)[C@H]1O (stereo partly specified),,6.05,5.82,Not Active
Nc1ncnc2c1ncn2[C@@H]1O[C@H](CO)[C@@H](O)[C@@H]1O [VIDARABINE],,4.66,4.77,

# Other lines, results leading:
pKi (Adenosine deaminase [1]),pIC50 (L1210),pIC50 (P388),Ki (Adenosine deaminase [2]),Compound
,5.32,5.37,Not Active,Cc1ccc(C(=O)OC[C@H]2O[C@@H](n3cnc4c(NO)cc(Cl)nc43)C[C@@H]2OC(=O)c2ccc(C)cc2)cc1
,5.31,4.98,Not Active,Cc1ccc(C(=O)OC[C@H]2O[C@@H](n3cnc4c(NO)nc(Cl)nc43)C[C@@H]2OC(=O)c2ccc(C)cc2)cc1
5.28,4.65,4.77,,Cc1ccc(C(=O)OC[C@H]2O[C@@H](n3cnc4c(NO)ccnc43)C[C@@H]2OC(=O)c2ccc(C)cc2)cc1
4.16,4.04,4.22,,OC[C@H]1OC(n2cnc3c(NO)cc(Cl)nc32)[C@H](O)[C@@H]1O (stereo partly specified)
